Screen size: about 2,500 compounds; about 460 (18%) were called active. Not all results are given here. Unmarked numbers belong to inactive results.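 The calls were made as follows: active = mean activation above a cutoff of low control average plus 3 SD from the earlier screen (cut at about 12% in these data); inactive = the rest.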

This assay can be described thus: compound fluorescence interference without thin filaments, confirmation, artefact control for cardiac RTF calcium sensitizer project, biochemical (AID 504382). As to conditions: IANBD fluorescence interference counterscreen, buffer, EC20 Ca2+; at 7.2 µM; active compounds read high; scaled: EC20 calcium 0, EC100 calcium 100. The essentials:
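Also added: EC20 calcium, 0.472 mM; dosing: single nominal 7.2 µM compound dose, 0.7% DMSO final; timing: 15 min, 25 °C; detection: fluorescence intensity, excitation 480 nm, emission 540 nm; replicates: each compound tested in triplicate wells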
`N#Cc1ccc(S(=O)(=O)NC2CCN(Cc3ccccc3)CC2)cc1`: the fluorescence artifact activation was 2.37%.

With `CC(=O)Oc1ccc2c(c1)Oc1cc(OC(C)=O)ccc1C21OC(=O)c2ccccc21`, the fluorescence artifact activation was 13.6% (active).

On to `Cc1ccc(S(=O)(=O)N2CCOCC2)cc1C(=O)N1C(=O)c2cccc(N)c2C1=O`, for which the fluorescence artifact activation is 0.13%.

For `O=C(CSc1nc2ncc(Br)cc2[nH]1)c1cccc([N+](=O)[O-])c1`, the fluorescence artifact activation is 3.54%.

In the case of `CCOC(=O)CC1=NS(=O)(=O)c2ccccc2N1`, the fluorescence artifact activation was 2.81%.

Turning to `CC1=NN(C(=O)c2ccc(Cn3ccc([N+](=O)[O-])n3)cc2)C(O)(C(F)(F)F)C1` (stereo not given), the fluorescence artifact activation is 5.1%.

Turning to `O=C(OCCN1C(=O)c2cccc3c(N4CCOCC4)ccc(c23)C1=O)c1ccc(Cl)cc1Cl`, the fluorescence artifact activation was 8.85%.

With `CC(=O)c1cc(NC(=O)c2ccc(Cl)cc2)c(=O)oc1/C=C/N(C)C`, the fluorescence artifact activation is 0.02%.

As for `CN(C)NC(=S)Nc1ccc(S(=O)(=O)N2CCCCC2)cc1`, the fluorescence artifact activation is 2.09%.

With `O=C(c1cn(-c2ccccc2)nc1-c1ccc(Br)cc1)N1CCOCC1`, the fluorescence artifact activation was 0.32%.

In the case of `N=C1c2ccccc2CN1c1ccc(S(=O)(=O)N2CCCCC2)cc1`, the fluorescence artifact activation was 9.61%.

As for `O=S(=O)(/C=C/c1ccccc1)N1CCc2ccccc2C1`, the fluorescence artifact activation is 0.07%.

As for `COc1ccccc1N=C1NC(=O)/C(=C/c2ccc(N(C)C)cc2)S1`, the fluorescence artifact activation was 0.13%.

In the case of `CCn1cc(C(=O)NCCC(=O)NCCO)c(=O)c2cc3c(cc21)OCO3`, the fluorescence artifact activation was 9.79%.

With `C=CCn1c(C)cc(-c2csc(N)n2)c1C`, the fluorescence artifact activation was 2.95%.

With `CCOC(=O)c1cc2n(c1N)-c1ccccc1C2=O`, the fluorescence artifact activation was 19.5% (active).

As for `Cc1cc([N+](=O)[O-])ccc1-c1ccc(/C=N/NC(=O)c2ccc(Br)o2)o1`, the fluorescence artifact activation was 0.29%.

With `O=c1ccc2cc3c4c(c2o1)CCCN4CCC3`, the fluorescence artifact activation is 9.87%.

On to `Cc1ccc(C2C(C(=O)c3cccs3)=C(O)C(=O)N2c2nnc(C)s2)cc1` (stereo not given), for which the fluorescence artifact activation is 17.5% (active).

On to `O=c1[nH]c2c(s1)C=Nc1ccccc1N2`, for which the fluorescence artifact activation was 0.01%.

Regarding `C[C@H]1CN([C@@H](C)CO)C(=O)Cc2cc(NC(=O)CCC(F)(F)F)ccc2O[C@H]1CN(C)S(C)(=O)=O`, the fluorescence artifact activation was 0.55%.

Take `CCOc1cc(C#N)ccc1OCC(=O)N1CCc2ccccc2C1`: the fluorescence artifact activation is 0.13%.

`CN(C)S(=O)(=O)c1ccc(C(=O)Oc2cc(=O)[nH]c3ccccc23)cc1`: the fluorescence artifact activation is 0.2%.

For the compound `O=[N+]([O-])c1ccc(N/N=C/c2ccc(OCc3cccc4ccccc34)cc2)nc1`, the fluorescence artifact activation was -0.02%.

With `CCn1cc(/C=C/c2cc[n+](C)cc2)c2ccccc21`, the fluorescence artifact activation is 0.09%.

Take `O=C(O)c1ccccc1-c1ccc(/C=C/c2cc(C(F)(F)F)[nH]c(=O)n2)o1`: the fluorescence artifact activation was 0.16%.

Consider `O=S(=O)(c1ccc(F)cc1)N1CCN(CCOc2ccccc2)CC1`, for which the fluorescence artifact activation is 361% (active).

`CN1c2ccccc2C(O)=C(C(=S)Nc2ccc(F)c(Cl)c2)S1(=O)=O`: the fluorescence artifact activation is 13.6% (active).

In the case of `CC(C)C(=O)COc1c2occc2cc2ccc(=O)oc12`, the fluorescence artifact activation is 0.07%.

On to `COCCCN1C(=O)/C(=C/c2ccc(CNS(=O)(=O)c3ccccc3)o2)C(C(=O)OC)=C1C`, for which the fluorescence artifact activation was 0.04%.

As for `Cc1cc(-n2c(=O)c(C#N)cc3c(=O)n4ccccc4nc32)no1`, the fluorescence artifact activation was 0.34%.

Regarding `Cc1ccc(C(C(=O)NC(C)(C)C)N(C(=O)c2csnn2)C2CC2)cc1` (stereo not given), the fluorescence artifact activation was 34.2% (active).

As for `O=C(O)C1CCC(CNCc2ccccc2Cl)CC1` (stereo not given), the fluorescence artifact activation was 0.76%.

On to `COC(=O)[C@@H]1C[C@@]2(O)[C@H](O)[C@H](O)[C@H](O)C[C@H]2N1C/C=C/c1ccccc1`, for which the fluorescence artifact activation was 2.09%.

Consider `COCCn1c(-c2ccc(C)cc2)nc2oc3cc(OC)ccc3c(=O)c2c1=O`, for which the fluorescence artifact activation was 0.27%.

As for `NC(=O)C1CCN(C(=O)c2ccc(-c3ccccc3)cc2)CC1`, the fluorescence artifact activation is 4.63%.

`COc1ccc(NC(=O)CCN2CC(C)OC(C)C2)c(OC)c1` (stereo not given): the fluorescence artifact activation is 0.05%.

Consider `Cc1ccc(O)c(C(=O)c2cc(C#N)c(=O)n(-c3nccs3)c2)c1`, for which the fluorescence artifact activation was 0.06%.

Take `c1ccc(-c2cn3nc4c(nc3n2)CCCC4)cc1`: the fluorescence artifact activation is 19.1% (active).

Regarding `COC(=O)N/N=C/c1cccnc1`, the fluorescence artifact activation is 0.05%.

With `CCN1CC=C2C(C#N)=C(N)C(C#N)(C#N)[C@H](c3cccc(OC)c3OC)[C@H]2C1`, the fluorescence artifact activation is 0.43%.

For the compound `Cc1cc(C(=O)COc2cccc3cccnc23)c(C)n1C`, the fluorescence artifact activation was 21.4% (active).

As to `COC(=O)[C@H](Cc1ccccc1)NC(=O)Nc1ccc(OC)cc1`, the fluorescence artifact activation was 0.02%.

As for `CCN(CC(=O)N1CCCC1)S(=O)(=O)c1ccc(OC)cc1`, the fluorescence artifact activation was 87% (active).

With `Cc1cn(COC/C=C/c2ccccc2)c(=O)[nH]c1=O`, the fluorescence artifact activation is 25.6% (active).

Consider `O=C(/C=C/c1cn(CC(O)CN2CCCCC2)c2ccccc12)c1cccs1` (stereo not given), for which the fluorescence artifact activation was 14.5% (active).

In the case of `COc1ccc2ccccc2c1C(O)c1nccn1C` (stereo not given), the fluorescence artifact activation was 10.5%.

Consider `Cc1ccc(NC(=O)C(OC(=O)c2ccc(F)cc2)c2ccccc2)cc1Cl` (stereo not given), for which the fluorescence artifact activation was -0.03%.

`CCOC(=O)C1CCCN(C(=O)c2cccc(S(=O)(=O)N3CC(C)OC(C)C3)c2)C1` (stereo not given): the fluorescence artifact activation was 0.05%.

Turning to `COc1cc([N+](=O)[O-])ccc1NC(=O)COC(=O)c1n[nH]c2ccccc12`, the fluorescence artifact activation is 0.03%.

In the case of `CCOc1ccc(C2C(C#N)=C(N)SC(N)=C2C#N)c(OCC)c1`, the fluorescence artifact activation was 0.05%.

For `COC(=O)c1ccc(NC(=O)c2cccc(OC)c2)cc1`, the fluorescence artifact activation was 0.1%.

Regarding `COC(=O)CCCCCN1C(=O)/C(=C\c2ccncc2)SC1=S`, the fluorescence artifact activation was -0.01%.

On to `O=C(O)CSc1ncnc2scc(-c3ccc(Br)cc3)c12`, for which the fluorescence artifact activation is 0.71%.

Consider `C=CCOc1ccn(C)c(=O)n1`, for which the fluorescence artifact activation was 2.39%.

Regarding `COc1cccc(/C=N/Nc2nnc(C)n2N)c1O`, the fluorescence artifact activation was 0.12%.

`CC1=C(C#N)C(=O)OC(C)(C)C1`: the fluorescence artifact activation is 0.01%.

Take `CC(=O)c1ccc(NC(=O)C2CCCN(S(=O)(=O)c3c(C)[nH]c(=O)[nH]c3=O)C2)cc1` (stereo not given): the fluorescence artifact activation was 20.3% (active).

`COc1cc(N2CCCC2)c(OC)cc1/C=C1/NC(=S)NC1=O`: the fluorescence artifact activation was 16.7% (active).

On to `O=c1nc2c(O)cccn2c2c1c(=O)[nH]c1ccccc12`, for which the fluorescence artifact activation was 0.02%.

Turning to `CC(C)Sc1nc2ccc(Br)cc2[nH]1`, the fluorescence artifact activation is 10.8%.

For the compound `COc1cc(NC(=O)[C@@H]2CCCN2S(=O)(=O)c2cccc3cccnc23)cc(OC)c1OC`, the fluorescence artifact activation was 0.18%.

As for `CCCc1cc(=O)[nH]c(SCC)n1`, the fluorescence artifact activation is 0.11%.

In the case of `O=C(NCC(=O)N(CC1CCCO1)C1(C(=O)NC2CCCCC2)CCCCC1)c1ccccc1` (stereo not given), the fluorescence artifact activation was -0.09%.

Consider `COc1ccc(NC(=O)c2cc(C)on2)cc1OC`, for which the fluorescence artifact activation is 0.84%.

As for `CC(=O)[C@H]1[C@H](C#N)C[C@H]2[C@@H]3CC=C4C[C@@H](O)CC[C@]4(C)[C@H]3CC[C@@]21C`, the fluorescence artifact activation is 10.9%.

As to `CCc1ccccc1SCc1noc(C(=O)NCC2CCCO2)c1C(=O)O` (stereo not given), the fluorescence artifact activation is 0.19%.

Turning to `O=C(/C=C/c1ccccc1)N/C(=C/c1ccccc1)C(=O)NCCCO`, the fluorescence artifact activation was 0.08%.

As for `CCN(CC)c1ccc2c(Cl)c(Br)c(=O)oc2c1`, the fluorescence artifact activation was 0.1%.

Consider `CCc1ccc(/C=C2\Oc3c(ccc(O)c3CN3CCN(C)CC3)C2=O)cc1`, for which the fluorescence artifact activation is -0.01%.

With `O=[n+]1c2c(n([O-])c3cc(F)c(N4CCCC4)cc31)CCC2`, the fluorescence artifact activation was 18.6% (active).

Take `CC1CN(CCCCOc2ccc3ccccc3c2)CC(C)O1` (stereo not given): the fluorescence artifact activation was 0.12%.

In the case of `NC(=O)c1c(NC(=O)C2COc3ccccc3O2)sc2c1CCN(Cc1ccccc1)C2` (stereo not given), the fluorescence artifact activation is 0.08%.

`O=S(=O)(Nc1nc2ccccc2nc1N1CCN(c2ccccn2)CC1)c1ccc(Cl)cc1`: the fluorescence artifact activation is -0.09%.

In the case of `Cc1c(C)[n+](=O)c(-c2ccc(Br)cc2)c(C)n1[O-]`, the fluorescence artifact activation was 412% (active).

With `O=C(c1cccc(F)c1)N1CCN(C(=O)c2cc(-c3ccc(Cl)cc3Cl)on2)CC1`, the fluorescence artifact activation was 0.33%.

As for `COc1cc(OC)c(C(=O)OC(C)C(=O)Nc2cccc(C(F)(F)F)c2)cc1OC` (stereo not given), the fluorescence artifact activation is 1.83%.

Take `CCOc1cccc(NC(=O)/C(C#N)=C\c2cn(CC(=O)O)c3ccccc23)c1`: the fluorescence artifact activation is 0.19%.

Turning to `CN(C)c1ccc(/C=C2\SC(N3CCCCC3)=NC2=O)cc1`, the fluorescence artifact activation was 193% (active).

`NC(=O)CC(NC(=O)Cc1ccc(Cl)cc1)c1ccc(N2CCN(c3ccccn3)CC2)c([N+](=O)[O-])c1` (stereo not given): the fluorescence artifact activation is 51.4% (active).

As for `CN1C/C(=C\c2ccc(N3CCOCC3)cc2)C(=O)/C(=C/c2ccc(N3CCOCC3)cc2)C1`, the fluorescence artifact activation is 0.12%.

On to `COc1ccc(C2C(C(=O)c3cccs3)=C(O)C(=O)N2c2nnc(C)s2)cc1OC` (stereo not given), for which the fluorescence artifact activation is 0.77%.

For the compound `CCCNC(=O)Cn1c(=O)/c(=C\c2ccc(-c3ccc([N+](=O)[O-])cc3)o2)s/c1=C\C(=O)C(C)(C)C`, the fluorescence artifact activation is 8.2%.

As for `COc1cc(-c2c(-c3ccc4c(c3)OCO4)noc2C)ccc1F`, the fluorescence artifact activation was 6.28%.

Take `O=C(N/N=C\c1c(O)ccc2ccccc12)c1cncc(Br)c1`: the fluorescence artifact activation was 0.16%.

`Cc1cc(C)c2c(=O)n(-c3ccccc3)[nH]c2n1`: the fluorescence artifact activation was 0.96%.

In the case of `Cc1ccnc(NC(=O)c2ccc(Br)s2)c1`, the fluorescence artifact activation was 0.08%.

As for `Cc1ccc(CNC(=O)CCS(=O)(=O)c2cc3c(cc2C)NC(=O)CO3)cc1`, the fluorescence artifact activation was 0.29%.

For the compound `COc1ccc(CNC(=O)c2cc3c(s2)CS(=O)C3)cc1` (stereo not given), the fluorescence artifact activation was 0.1%.

As to `COC(=O)C1CSc2[nH]c(=O)sc2C1c1ccccc1` (stereo not given), the fluorescence artifact activation was 0.07%.
